Results published in ChEMBL document CHEMBL3259568 (Bioorg Med Chem, 2014).

Legend:
Rattus norvegicus [1] = assay: Acute antiinflammatory activity in albino rat assessed as inhibition of carrageenan-induced paw edema at 13.5 mg/kg, po administered 1 hr followed by carrageenan challenge measured at 4 hrs by plethysmometric analysis relative to control; format: functional
Procedure, shortened: (§1)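 Male albino rats (170–220 g), fasted ≥12 h with water, six per group. Oral dosing in 0.5% sodium CMC (control 1 ml vehicle), then 1 h later subplantar 0.05 ml of 1% carrageenan into left hind footpad. […] Mean ± SEM, ANOVA/Dunnett.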

Rattus norvegicus [2] = assay: Acute antiinflammatory activity in albino rat assessed as inhibition of carrageenan-induced paw edema at 13.5 mg/kg, po administered 1 hr followed by carrageenan challenge measured at 2 hrs by plethysmometric analysis relative to control; format: functional; procedure, shortened: as §1
Rattus norvegicus [3] = assay: Ulcerogenic activity in albino rat stress model assessed as ulcer index at 10 mg/kg, po after 7 hrs; format: toxicity, organism-based; design: dose 10 mg/kg, route oral; conditions: in vivo
Procedure, shortened: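 Albino rats of either sex (170–250 g), six per group, starved 48 h with water, dosed orally 10 mg/kg in sodium CMC; killed 7 h later. Stomach opened along greater curvature and everted; lesions counted in five size classes (pinpoint to >4 mm) to give ulcer index, reported as min–max range.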

Mus musculus [4] = assay: Analgesic activity in albino mouse assessed as protection against glacial acetic acid-induced writhing at 19.5 mg/kg, po administered 0.5 hrs followed by glacial acetic acid challenge measured for 15 mins relative to control; format: functional
Procedure, shortened: (§2)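 Mice (20–25 g) pre-screened 24 h earlier with i.p. 10 ml/kg 0.6% glacial acetic acid; only responders used. Oral dosing as suspension in 0.5% sodium CMC 30 min before acetic acid challenge. Writhing episodes counted for 15 min; group means versus vehicle control; ANOVA with Dunnett test.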

Rattus norvegicus [5] = assay: Antipyretic activity in albino rat assessed as decrease in yeast-induced pyrexia by measuring temperature index at 10 mg/kg, po measured over 5 hrs by telethermometer (reference value: 1.04 degC); format: functional
Procedure, shortened: (§3)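 Male albino rats (170–230 g) given s.c. 2.5 ml 20% aqueous baker's yeast; rectal temperature by telethermometer before and at 18 h (taken as 0 h). Rats with 1–2 °C rise, six per group, dosed orally 30 min later (control 1 ml 0.5% sodium CMC). Temperature recorded hourly to 5 h; temperature index = sum of mean changes from 0 h.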

Rattus norvegicus [6] = assay: Antipyretic activity in albino rat assessed as yeast-induced pyrexia at 10 mg/kg, po measured at 4 hrs by telethermometer (reference value: 38 degC); format: functional; procedure, shortened: as §3
Rattus norvegicus [7] = assay: Antipyretic activity in albino rat assessed as yeast-induced pyrexia at 10 mg/kg, po measured at 1 hr by telethermometer (reference value: 38.26 degC); format: functional; procedure, shortened: as §3
Rattus norvegicus [8] = assay: Antipyretic activity in albino rat assessed as yeast-induced pyrexia at 10 mg/kg, po measured at 5 hrs by telethermometer (reference value: 37.89 degC); format: functional; procedure, shortened: as §3
Mus musculus [9] = assay: Acute toxicity in albino mouse assessed as mortality at 2000 mg/kg, po measured continuously for 3 hrs followed by every 30 mins for next 3 hrs up to 24 hrs; format: organism-based; design: dose 2000 mg/kg, route oral; conditions: in vivo
Procedure, shortened: (§4)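 OECD guideline test. Albino mice of either sex, 20–25 g, six per group, fasted 24 h with water ad libitum. Compounds suspended in 0.5% aqueous sodium CMC and given orally in increasing doses of 10, 20, 100, 200, 1000 and 2000 mg/kg b.w. Animals watched continuously for 3 h for general behavioural, neurological and autonomic profiles, then every 30 min for 3 h, then up to 24 h or until death.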

Mus musculus [10] = assay: Analgesic activity in albino mouse assessed as protection against glacial acetic acid-induced writhing at 10 mg/kg, po administered 0.5 hrs followed by glacial acetic acid challenge measured for 15 mins relative to control; format: functional; procedure, shortened: as §2
Mus musculus [11] = assay: Acute toxicity in albino mouse assessed as effect on neurological profile at 2000 mg/kg, po measured for 3 hrs; format: organism-based; design: dose 2000 mg/kg, route oral; conditions: in vivo; procedure, shortened: as §4
Mus musculus [12] = assay: Acute toxicity in albino mouse assessed as effect on autonomic profile at 2000 mg/kg, po measured for 3 hrs; format: organism-based; design: dose 2000 mg/kg, route oral; conditions: in vivo; procedure, shortened: as §4
Rattus norvegicus [13] = assay: Acute antiinflammatory activity in albino rat assessed as inhibition of carrageenan-induced paw edema at 10 mg/kg, po administered 1 hr followed by carrageenan challenge measured at 2 hrs by plethysmometric analysis relative to control; format: functional; procedure, shortened: as §1
Rattus norvegicus [14] = assay: Antipyretic activity in albino rat assessed as yeast-induced pyrexia at 10 mg/kg, po measured at 3 hrs by telethermometer (reference value: 38.11 degC); format: functional; procedure, shortened: as §3
Mus musculus [15] = assay: Acute toxicity in albino mouse assessed as effect on general behavioral profile at 2000 mg/kg, po measured for 3 hrs; format: organism-based; design: dose 2000 mg/kg, route oral; conditions: in vivo; procedure, shortened: as §4
Rattus norvegicus [16] = assay: Antipyretic activity in albino rat assessed as yeast-induced pyrexia at 10 mg/kg, po measured at 2 hrs by telethermometer (reference value: 38.20 degC); format: functional; procedure, shortened: as §3
[17] = target: T1, Prostaglandin G/H synthase 1 (Ovis aries) (UniProt P05979); assay: Inhibition of ovine COX1 peroxidase activity assessed as reduction of PGG2 to PGH2 by measuring oxidized TMPD level at 10 ug/ml by colorimetric assay relative to control
T1 sequence (whole entry): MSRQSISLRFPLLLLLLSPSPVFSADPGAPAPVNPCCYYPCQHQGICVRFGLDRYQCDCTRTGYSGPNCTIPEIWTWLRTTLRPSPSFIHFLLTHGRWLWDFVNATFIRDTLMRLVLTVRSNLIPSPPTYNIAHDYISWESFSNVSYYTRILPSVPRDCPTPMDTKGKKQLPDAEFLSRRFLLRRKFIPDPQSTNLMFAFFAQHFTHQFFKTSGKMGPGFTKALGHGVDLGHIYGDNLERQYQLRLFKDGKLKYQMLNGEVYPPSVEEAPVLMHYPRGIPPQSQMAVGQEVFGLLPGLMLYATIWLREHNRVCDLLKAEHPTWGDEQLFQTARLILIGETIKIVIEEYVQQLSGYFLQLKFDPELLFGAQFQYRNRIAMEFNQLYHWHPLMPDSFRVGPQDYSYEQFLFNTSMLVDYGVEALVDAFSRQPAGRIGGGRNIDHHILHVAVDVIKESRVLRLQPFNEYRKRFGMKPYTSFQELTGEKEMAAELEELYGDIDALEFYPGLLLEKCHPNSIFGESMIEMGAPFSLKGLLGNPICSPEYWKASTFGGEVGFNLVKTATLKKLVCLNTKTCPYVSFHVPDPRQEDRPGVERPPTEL

Rattus norvegicus [18] = assay: Acute antiinflammatory activity in albino rat assessed as inhibition of carrageenan-induced paw edema at 10 mg/kg, po administered 1 hr followed by carrageenan challenge measured at 4 hrs by plethysmometric analysis relative to control; format: functional; procedure, shortened: as §1
[19] = target: T2, Prostaglandin G/H synthase 1 (Ovis aries, UniProt P05979); assay: Inhibition of ovine COX1 peroxidase activity assessed as reduction of PGG2 to PGH2 by measuring oxidized TMPD level by colorimetric assay
T2 sequence (P05979 whole entry): T1 sequence (whole entry)

Rattus norvegicus [20] = assay: Antipyretic activity in albino rat assessed as yeast-induced pyrexia at 135 mg/kg, po measured at 3 hrs by telethermometer (reference value: 38.11 degC); format: functional; procedure, shortened: as §3
Rattus norvegicus [21] = assay: Antipyretic activity in albino rat assessed as decrease in yeast-induced pyrexia by measuring temperature index at 135 mg/kg, po measured over 5 hrs by telethermometer (reference value: 1.04 degC); format: functional; procedure, shortened: as §3
Rattus norvegicus [22] = assay: Antipyretic activity in albino rat assessed as yeast-induced pyrexia at 135 mg/kg, po measured at 2 hrs by telethermometer (reference value: 38.20 degC); format: functional; procedure, shortened: as §3
Rattus norvegicus [23] = assay: Antipyretic activity in albino rat assessed as yeast-induced pyrexia at 135 mg/kg, po measured at 1 hr by telethermometer (reference value: 38.26 degC); format: functional; procedure, shortened: as §3
Rattus norvegicus [24] = assay: Antipyretic activity in albino rat assessed as yeast-induced pyrexia at 135 mg/kg, po measured at 5 hrs by telethermometer (reference value: 37.89 degC); format: functional; procedure, shortened: as §3
Rattus norvegicus [25] = assay: Antipyretic activity in albino rat assessed as yeast-induced pyrexia at 135 mg/kg, po measured at 4 hrs by telethermometer (reference value: 38 degC); format: functional; procedure, shortened: as §3

SMILES: O=C(O)Cc1ccccc1Nc1c(Cl)cccc1Cl [DICLOFENAC]
- inhibition in vivo at 13.5 mg/kg (Rattus norvegicus [1]): 66.2%
- inhibition in vivo at 13.5 mg/kg (Rattus norvegicus [2]): 65.5%
- UI (Rattus norvegicus [3]): 5.5
- Activity (Mus musculus [4]): 79.3%

SMILES: S=c1oc(Cc2ccccc2Nc2c(Cl)cccc2Cl)nn1CN1CCOCC1
- T (Rattus norvegicus [5]): 3.91 °C
- T (Rattus norvegicus [6]): 37.06 °C
- T (Rattus norvegicus [7]): 37.7 °C
- T (Rattus norvegicus [8]): 37.15 °C
- Activity (Mus musculus [9]): Non-toxic
- Activity (Mus musculus [10]): 77%
- Activity (Mus musculus [11]): Non-toxic
- Activity (Mus musculus [12]): Non-toxic
- inhibition in vivo at 10 mg/kg (Rattus norvegicus [13]): 64.3%
- T (Rattus norvegicus [14]): 37.13 °C
- Activity (Mus musculus [15]): Non-toxic
- T (Rattus norvegicus [16]): 37.55 °C
- UI (Rattus norvegicus [3]): 2.6
- inhibition [17]: 34.1%
- inhibition in vivo at 10 mg/kg (Rattus norvegicus [18]): 63.8%
- IC50 [19]: > 50 µM

SMILES: S=c1oc(Cc2ccccc2Nc2c(Cl)cccc2Cl)nn1CNc1ccccc1Cl
- T (Rattus norvegicus [5]): 3.06 °C
- T (Rattus norvegicus [6]): 37.06 °C
- T (Rattus norvegicus [7]): 37.74 °C
- T (Rattus norvegicus [8]): 37.11 °C
- Activity (Mus musculus [9]): Non-toxic
- Activity (Mus musculus [10]): 77.6%
- Activity (Mus musculus [11]): Non-toxic
- Activity (Mus musculus [12]): Non-toxic
- inhibition in vivo at 10 mg/kg (Rattus norvegicus [13]): 59.4%
- T (Rattus norvegicus [14]): 37.36 °C
- Activity (Mus musculus [15]): Non-toxic
- T (Rattus norvegicus [16]): 37.77 °C
- UI (Rattus norvegicus [3]): 3.2
- inhibition [17]: 27.8%
- inhibition in vivo at 10 mg/kg (Rattus norvegicus [18]): 61.3%
- IC50 [19]: > 50 µM

SMILES: S=c1oc(Cc2ccccc2Nc2c(Cl)cccc2Cl)nn1CNC1CCCCC1
- T (Rattus norvegicus [5]): 4.38 °C
- T (Rattus norvegicus [6]): 37.79 °C
- T (Rattus norvegicus [7]): 37.98 °C
- T (Rattus norvegicus [8]): 36.78 °C
- Activity (Mus musculus [9]): Non-toxic
- Activity (Mus musculus [10]): 77.6%
- Activity (Mus musculus [11]): Non-toxic
- Activity (Mus musculus [12]): Non-toxic
- inhibition in vivo at 10 mg/kg (Rattus norvegicus [13]): 65.9%
- T (Rattus norvegicus [14]): 37.03 °C
- Activity (Mus musculus [15]): Non-toxic
- T (Rattus norvegicus [16]): 37.69 °C
- UI (Rattus norvegicus [3]): 3.6
- inhibition [17]: 19.6%
- inhibition in vivo at 10 mg/kg (Rattus norvegicus [18]): 67.5%
- IC50 [19]: > 50 µM

SMILES: CC(=O)Nc1ccc(O)cc1 [ACETAMINOPHEN]
- T (Rattus norvegicus [20]): 37.6 °C
- T (Rattus norvegicus [21]): 6.7 °C
- T (Rattus norvegicus [22]): 38 °C
- T (Rattus norvegicus [23]): 38.4 °C
- T (Rattus norvegicus [24]): 37 °C
- T (Rattus norvegicus [25]): 37.3 °C

SMILES: CC(=O)Oc1ccccc1C(=O)O [ASPIRIN]
- UI (Rattus norvegicus [3]): 4.7

SMILES: CN(Cn1nc(Cc2ccccc2Nc2c(Cl)cccc2Cl)oc1=S)c1ccccc1
- Activity (Mus musculus [9]): Non-toxic
- Activity (Mus musculus [11]): Non-toxic
- Activity (Mus musculus [12]): Non-toxic
- inhibition in vivo at 10 mg/kg (Rattus norvegicus [13]): 41.8%
- Activity (Mus musculus [15]): Non-toxic
- inhibition in vivo at 10 mg/kg (Rattus norvegicus [18]): 41%

SMILES: CCN1CCN(Cn2nc(Cc3ccccc3Nc3c(Cl)cccc3Cl)oc2=S)CC1
- T (Rattus norvegicus [5]): 6.6 °C
- T (Rattus norvegicus [6]): 37.7 °C
- T (Rattus norvegicus [7]): 39.2 °C
- T (Rattus norvegicus [8]): 37.1 °C
- Activity (Mus musculus [9]): Non-toxic
- Activity (Mus musculus [10]): 81%
- Activity (Mus musculus [11]): Non-toxic
- Activity (Mus musculus [12]): Non-toxic
- inhibition in vivo at 10 mg/kg (Rattus norvegicus [13]): 63.1%
- T (Rattus norvegicus [14]): 37.9 °C
- Activity (Mus musculus [15]): Non-toxic
- T (Rattus norvegicus [16]): 38.3 °C
- UI (Rattus norvegicus [3]): 1.9
- inhibition [17]: 28.4%
- inhibition in vivo at 10 mg/kg (Rattus norvegicus [18]): 68.9%
- IC50 [19]: > 50 µM
